Results as given in ChEMBL document CHEMBL1914378, “Synthesis and apoptosis inducing ability of new anilino substituted pyrimidine sulfonamides as potential anticancer agents” (Eur J Med Chem, 2011).
Structures can show the parent of a compound that is named as a salt. The source made the active and inactive calls. No cut-off for these calls is given here.

The molecules below were run on K562 (assay: Antiproliferative activity against human K562 cells assessed as reduction in incorporation of BrdU into cellular DNA at 10 uM after 24 hrs). Details: not given.
Type: functional, cell-based
Summary of the method: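 K562 cells seeded 15,000/well, grown 24 h, then labelled with BrdU 5 h at RT, then exposed to compound at final 10 (micro)M for 24 h. Detection by anti-BrdU, HRP secondary (1:2000) 30 min, TMB substrate 30 min at room temperature; optical density read at 450 nm.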

Row | SMILES | Activity
1 | COc1cc(-c2ccnc(Nc3cc(NS(=O)(=O)c4ccc(-c5ccccc5)cc4)ccc3C)n2)cc(OC)c1OC | Active
2 | Cc1ccc(NS(=O)(=O)c2cnc3ccccc3c2)cc1Nc1nccc(-c2cccnc2)n1 | Active
3 | COc1ccc(S(=O)(=O)Nc2ccc(C)c(Nc3nccc(-c4cc(OC)c(OC)c(OC)c4)n3)c2)cc1OC | Active

Each molecule was assayed on K562 (assay: Cell cycle arrest in human K562 cells at G1 phase assessed as decrease in CDK4 protein level at 10 uM after 24 hrs by Western blot analysis relative to control). Details: not given.
Type: functional, cell-based
Summary of the method: (§1)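 K562 cells treated 24 h with compound at 10 (micro)M; lysed in ice-cold RIPA with protease/phosphatase inhibitors, centrifuged 12,000 rpm 10 min, protein by Bradford. 30 µg per lane on 12% SDS-PAGE, PVDF transfer, blocked 2 h RT in TBST with 5% blocking powder. Primary antibody 4 °C overnight, HRP secondary 1:2000 1 h RT; chemiluminescence; β-actin loading control; untreated cells as control.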

Row | SMILES | Activity
4 | COc1cc(-c2ccnc(Nc3cc(NS(=O)(=O)c4ccc(-c5ccccc5)cc4)ccc3C)n2)cc(OC)c1OC | Active
5 | Cc1ccc(NS(=O)(=O)c2cnc3ccccc3c2)cc1Nc1nccc(-c2cccnc2)n1 | Active
6 | COc1ccc(S(=O)(=O)Nc2ccc(C)c(Nc3nccc(-c4cc(OC)c(OC)c(OC)c4)n3)c2)cc1OC | Active

What follows are molecules tested on MDA-MB-231 (assay: Cytotoxicity against human MDA-MB-231 cells after 24 hrs by MTT assay). Details: MDA-MB-231, 24 h.
Type: functional, cell-based

Row | SMILES | IC50
7 | COc1ccc(S(=O)(=O)Nc2ccc(C)c(Nc3nccc(-c4cc(OC)c(OC)c(OC)c4)n3)c2)cc1 | 6.86 µM
8 | COc1cc(-c2ccnc(Nc3cc(NS(=O)(=O)c4ccc(-c5ccccc5)cc4)ccc3C)n2)cc(OC)c1OC | 6.93 µM
9 | Cc1ccc(NS(=O)(=O)c2ccc3ccccc3c2)cc1Nc1nccc(-c2cccnc2)n1 | 8.31 µM
10 | Cc1ccc(NS(=O)(=O)c2cnc3ccccc3c2)cc1Nc1nccc(-c2cccnc2)n1 | 7.31 µM
11 | Cc1ccc(NS(=O)(=O)c2ccc(-c3ccccc3)cc2)cc1Nc1nccc(-c2cccnc2)n1 | 8 µM
12 | Cc1ccc(NC(=O)c2ccc(CN3CCN(C)CC3)cc2)cc1Nc1nccc(-c2cccnc2)n1 [IMATINIB MESYLATE] | 1.8 µM
13 | Cc1ccc(NS(=O)(=O)c2ccc(Cl)cc2)cc1Nc1nccc(-c2cccnc2)n1 | 7.79 µM
14 | COc1ccc(S(=O)(=O)Nc2ccc(C)c(Nc3nccc(-c4cc(OC)c(OC)c(OC)c4)n3)c2)cc1OC | 7.48 µM
15 | COc1cc(-c2ccnc(Nc3cc(NS(=O)(=O)c4ccc5ccccc5c4)ccc3C)n2)cc(OC)c1OC | 7.55 µM

These molecules were tested on K562 (assay: Cell cycle arrest in human K562 cells at G1 phase assessed as decrease in cyclin D1 protein level at 10 uM after 24 hrs by Western blot analysis relative to control). Details: not given.
Type: functional, cell-based
Summary of the method: as §1

Row | SMILES | Activity
16 | COc1cc(-c2ccnc(Nc3cc(NS(=O)(=O)c4ccc(-c5ccccc5)cc4)ccc3C)n2)cc(OC)c1OC | Active
17 | Cc1ccc(NS(=O)(=O)c2cnc3ccccc3c2)cc1Nc1nccc(-c2cccnc2)n1 | Active
18 | COc1ccc(S(=O)(=O)Nc2ccc(C)c(Nc3nccc(-c4cc(OC)c(OC)c(OC)c4)n3)c2)cc1OC | Active

What follows are molecules tested on K562 (assay: Cytotoxicity against human K562 cells after 24 hrs by MTT assay). Details: K562, 24 h.
Type: functional, cell-based

Row | SMILES | IC50
19 | COc1ccc(S(=O)(=O)Nc2ccc(C)c(Nc3nccc(-c4cc(OC)c(OC)c(OC)c4)n3)c2)cc1 | 9.12 µM
20 | COc1cc(-c2ccnc(Nc3cc(NS(=O)(=O)c4ccc(-c5ccccc5)cc4)ccc3C)n2)cc(OC)c1OC | 5.6 µM
21 | Cc1ccc(NS(=O)(=O)c2ccc3ccccc3c2)cc1Nc1nccc(-c2cccnc2)n1 | 9.89 µM
22 | Cc1ccc(NS(=O)(=O)c2cnc3ccccc3c2)cc1Nc1nccc(-c2cccnc2)n1 | 5.88 µM
23 | Cc1ccc(NS(=O)(=O)c2ccc(-c3ccccc3)cc2)cc1Nc1nccc(-c2cccnc2)n1 | 9.49 µM
24 | Cc1ccc(NC(=O)c2ccc(CN3CCN(C)CC3)cc2)cc1Nc1nccc(-c2cccnc2)n1 [IMATINIB MESYLATE] | 0.21 µM
25 | Cc1ccc(NS(=O)(=O)c2ccc(Cl)cc2)cc1Nc1nccc(-c2cccnc2)n1 | 10.2 µM
26 | COc1ccc(S(=O)(=O)Nc2ccc(C)c(Nc3nccc(-c4cc(OC)c(OC)c(OC)c4)n3)c2)cc1OC | 8.57 µM
27 | COc1cc(-c2ccnc(Nc3cc(NS(=O)(=O)c4ccc5ccccc5c4)ccc3C)n2)cc(OC)c1OC | 9.81 µM

The molecules below were run on K562 (assay: Induction of apoptosis in human K562 cells assessed as effect on TNFR1 protein expression at 10 uM after 24 hrs by Western blot analysis). Details: not given.
Type: functional, cell-based

Row | SMILES | Activity
28 | COc1cc(-c2ccnc(Nc3cc(NS(=O)(=O)c4ccc(-c5ccccc5)cc4)ccc3C)n2)cc(OC)c1OC | inactive
29 | Cc1ccc(NS(=O)(=O)c2cnc3ccccc3c2)cc1Nc1nccc(-c2cccnc2)n1 | inactive
30 | COc1ccc(S(=O)(=O)Nc2ccc(C)c(Nc3nccc(-c4cc(OC)c(OC)c(OC)c4)n3)c2)cc1OC | inactive

The molecules below were run on K562 (assay: Induction of apoptosis in human K562 cells assessed as upregulation of caspase3 protein expression at 10 uM after 24 hrs by Western blot analysis). Details: not given.
Type: functional, cell-based
Summary of the method: as §1

Row | SMILES | Activity
31 | COc1cc(-c2ccnc(Nc3cc(NS(=O)(=O)c4ccc(-c5ccccc5)cc4)ccc3C)n2)cc(OC)c1OC | Active
32 | Cc1ccc(NS(=O)(=O)c2cnc3ccccc3c2)cc1Nc1nccc(-c2cccnc2)n1 | Active
33 | COc1ccc(S(=O)(=O)Nc2ccc(C)c(Nc3nccc(-c4cc(OC)c(OC)c(OC)c4)n3)c2)cc1OC | Active

The molecules below were run on MCF7 (assay: Cytotoxicity against human MCF7 cells after 24 hrs by MTT assay). Details: MCF7, 24 h.
Type: functional, cell-based

Row | SMILES | IC50
34 | COc1ccc(S(=O)(=O)Nc2ccc(C)c(Nc3nccc(-c4cc(OC)c(OC)c(OC)c4)n3)c2)cc1 | 12.3 µM
35 | COc1cc(-c2ccnc(Nc3cc(NS(=O)(=O)c4ccc(-c5ccccc5)cc4)ccc3C)n2)cc(OC)c1OC | 9.33 µM
36 | Cc1ccc(NS(=O)(=O)c2ccc3ccccc3c2)cc1Nc1nccc(-c2cccnc2)n1 | 12 µM
37 | Cc1ccc(NS(=O)(=O)c2cnc3ccccc3c2)cc1Nc1nccc(-c2cccnc2)n1 | 9.96 µM
38 | Cc1ccc(NS(=O)(=O)c2ccc(-c3ccccc3)cc2)cc1Nc1nccc(-c2cccnc2)n1 | 11.9 µM
39 | Cc1ccc(NC(=O)c2ccc(CN3CCN(C)CC3)cc2)cc1Nc1nccc(-c2cccnc2)n1 [IMATINIB MESYLATE] | 0.83 µM
40 | Cc1ccc(NS(=O)(=O)c2ccc(Cl)cc2)cc1Nc1nccc(-c2cccnc2)n1 | 11.8 µM
41 | COc1ccc(S(=O)(=O)Nc2ccc(C)c(Nc3nccc(-c4cc(OC)c(OC)c(OC)c4)n3)c2)cc1OC | 11.6 µM
42 | COc1cc(-c2ccnc(Nc3cc(NS(=O)(=O)c4ccc5ccccc5c4)ccc3C)n2)cc(OC)c1OC | 11.6 µM

These molecules were tested on K562 (assay: Antiproliferative activity against human K562 cells assessed as down regulation of c-myc protein expression at 10 uM after 24 hrs by Western blot analysis relative to control). Details: not given.
Type: functional, cell-based
Summary of the method: as §1

Row | SMILES | Activity
43 | COc1cc(-c2ccnc(Nc3cc(NS(=O)(=O)c4ccc(-c5ccccc5)cc4)ccc3C)n2)cc(OC)c1OC | Active

Each molecule was assayed on K562 (assay: Inhibition of NF-kappaB p65 in human K562 cells assessed as decrease of S473 phosphorylated Akt1 level at 10 uM after 24 hrs by Western blot analysis). Details: not given.
Type: cell-based
Summary of the method: as §1

Row | SMILES | Activity
44 | COc1cc(-c2ccnc(Nc3cc(NS(=O)(=O)c4ccc(-c5ccccc5)cc4)ccc3C)n2)cc(OC)c1OC | Active
45 | Cc1ccc(NS(=O)(=O)c2cnc3ccccc3c2)cc1Nc1nccc(-c2cccnc2)n1 | Active
46 | COc1ccc(S(=O)(=O)Nc2ccc(C)c(Nc3nccc(-c4cc(OC)c(OC)c(OC)c4)n3)c2)cc1OC | Active

Each molecule was assayed on K562 (assay: Induction of apoptosis in human K562 cells assessed as upregulation of caspase7 protein expression at 10 uM after 24 hrs by Western blot analysis). Details: not given.
Type: functional, cell-based
Summary of the method: as §1

Row | SMILES | Activity
47 | COc1cc(-c2ccnc(Nc3cc(NS(=O)(=O)c4ccc(-c5ccccc5)cc4)ccc3C)n2)cc(OC)c1OC | Active
48 | Cc1ccc(NS(=O)(=O)c2cnc3ccccc3c2)cc1Nc1nccc(-c2cccnc2)n1 | Active
49 | COc1ccc(S(=O)(=O)Nc2ccc(C)c(Nc3nccc(-c4cc(OC)c(OC)c(OC)c4)n3)c2)cc1OC | Active

What follows are molecules tested on K562 (assay: Induction of apoptosis in human K562 cells assessed as DNA fragmentation at 10 uM after 24 hrs by TUNEL assay). Details: not given.
Type: functional, cell-based
Summary of the method: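 TUNEL on K562 cells after 24 h exposure at 10 (micro)M: TdT-mediated incorporation of fluorescein-dUTP at free 3'-OH ends of fragmented DNA, run per kit maker's protocol; green-stained cells scored as TUNEL-positive; untreated cells as staining control.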

Row | SMILES | Activity
50 | COc1cc(-c2ccnc(Nc3cc(NS(=O)(=O)c4ccc(-c5ccccc5)cc4)ccc3C)n2)cc(OC)c1OC | Active
51 | Cc1ccc(NS(=O)(=O)c2cnc3ccccc3c2)cc1Nc1nccc(-c2cccnc2)n1 | Active
52 | COc1ccc(S(=O)(=O)Nc2ccc(C)c(Nc3nccc(-c4cc(OC)c(OC)c(OC)c4)n3)c2)cc1OC | Active

What follows are molecules tested on K562 (assay: Inhibition of NF-kappaB p65 in human K562 cells assessed as down regulation of STAT3 protein level at 10 uM after 24 hrs by Western blot analysis). Details: not given.
Type: cell-based
Summary of the method: as §1

Row | SMILES | Activity
53 | COc1cc(-c2ccnc(Nc3cc(NS(=O)(=O)c4ccc(-c5ccccc5)cc4)ccc3C)n2)cc(OC)c1OC | Active
54 | Cc1ccc(NS(=O)(=O)c2cnc3ccccc3c2)cc1Nc1nccc(-c2cccnc2)n1 | Active
55 | COc1ccc(S(=O)(=O)Nc2ccc(C)c(Nc3nccc(-c4cc(OC)c(OC)c(OC)c4)n3)c2)cc1OC | Active

Each molecule was assayed on K562 (assay: Inhibition of NF-kappaB p65 in human K562 cells at 10 uM after 24 hrs by Western blot analysis). Details: not given.
Type: cell-based
Summary of the method: as §1

Row | SMILES | Activity
56 | COc1cc(-c2ccnc(Nc3cc(NS(=O)(=O)c4ccc(-c5ccccc5)cc4)ccc3C)n2)cc(OC)c1OC | Active
57 | Cc1ccc(NS(=O)(=O)c2cnc3ccccc3c2)cc1Nc1nccc(-c2cccnc2)n1 | inactive
